Reference: ChEMBL document CHEMBL1649458, “Antibiotic resistance in Pseudomonas aeruginosa strains with increased mutation frequency due to inactivation of the DNA oxidative repair system” (2009)
Values after ≈ are worked out from the molar mass of the structure shown. Active and inactive are the calls of the source. The rule behind the calls is not given here.

Experiments:
Pseudomonas aeruginosa [1] = test: Antimicrobial activity against Pseudomonas aeruginosa PAO1 harboring DNA oxidative repair system deltamutT::Gm mutant gene by Etest; assay type: functional
How it was run: (§1)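 MICs by Etest per manufacturer's instructions on P. aeruginosa strains grown in LB; plates incubated at 37°C.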

Pseudomonas aeruginosa [2] = test: Antimicrobial activity against Pseudomonas aeruginosa PAO1 harboring DNA oxidative repair system deltamutM::Gm mutant gene assessed as doubling time; assay type: functional
How it was run: (§2)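 Overnight LB cultures adjusted to OD600 0.01 and grown at 37°C; OD600 read every 20 min to stationary phase. Doubling time taken from the slope of the exponential phase on a semilog plot; mean ± SD of three individual cultures.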

Pseudomonas aeruginosa [3] = test: Antimicrobial activity against Pseudomonas aeruginosa PAO1 assessed as microbial doubling time; assay type: functional
How it was run: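 Overnight LB cultures diluted to OD600 0.01 in LB and grown at 37°C. OD600 read every 20 min until stationary phase. OD600 plotted against time on a semilog scale, and doubling time taken from the slope of the straight exponential-phase segment. Value is the mean of three separate cultures ± standard deviation.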

Pseudomonas aeruginosa [4] = test: Antimicrobial activity against Pseudomonas aeruginosa PAO1 harboring DNA oxidative repair system deltamutM::Gm mutant gene by Etest; assay type: functional; how it was run: as §1
Pseudomonas aeruginosa [5] = test: Antimicrobial activity against Pseudomonas aeruginosa PAO1 harboring DNA oxidative repair system mutY mutant gene complemented with wild type DNA oxidative repair system mutY gene; assay type: functional, organism-based
Pseudomonas aeruginosa [6] = test: Antimicrobial activity against Pseudomonas aeruginosa PAO1 harboring DNA oxidative repair system deltamutY::Gm mutant gene assessed as doubling time; assay type: functional; how it was run: as §2
Pseudomonas aeruginosa [7] = test: Antimicrobial activity against Pseudomonas aeruginosa PAO1 by Etest; assay type: functional; how it was run: as §1
Pseudomonas aeruginosa [8] = test: Antimicrobial activity against Pseudomonas aeruginosa PAO1 harboring DNA oxidative repair system […] mutant gene complemented with wild type DNA oxidative repair system mutY gene; assay type: functional, organism-based
Pseudomonas aeruginosa [9] = test: Antimicrobial activity against Pseudomonas aeruginosa PAO1 harboring DNA oxidative repair system deltamutY::Gm mutant gene by Etest; assay type: functional; how it was run: as §1
Pseudomonas aeruginosa [10] = test: Antimicrobial activity against Pseudomonas aeruginosa PAO1 harboring DNA oxidative repair system deltamutT::Gm mutant gene assessed as doubling time; assay type: functional; how it was run: as §2
Pseudomonas aeruginosa [11] = test: Antimicrobial activity against Pseudomonas aeruginosa PAO1 harboring DNA oxidative repair system mutT mutant gene selected in presence of Ceftazidime by Etest; assay type: functional
How it was run: (§3)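 Resistant colonies picked from population-analysis plates (5% blood agar with twofold antibiotic dilutions) and passaged three times in antibiotic-free LB before Etest MIC determination. MIC is the mean of four colonies, two successive determinations per colony; PAO1 after tobramycin selection is the mean of two colonies.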

Pseudomonas aeruginosa [12] = test: Antimicrobial activity against Pseudomonas aeruginosa PAO1 selected in presence of ciprofloxacin by Etest; assay type: functional; how it was run: as §3
Pseudomonas aeruginosa [13] = test: Antimicrobial activity against Pseudomonas aeruginosa PAO1 harboring DNA oxidative repair system mutY mutant gene selected in presence of tobramycin by Etest; assay type: functional; how it was run: as §3
Pseudomonas aeruginosa [14] = test: Antimicrobial activity against Pseudomonas aeruginosa PAO1 harboring DNA oxidative repair system mutM mutant gene selected in presence of ciprofloxacin by Etest; assay type: functional; how it was run: as §3
Pseudomonas aeruginosa [15] = test: Antimicrobial activity against Pseudomonas aeruginosa PAO1 harboring DNA oxidative repair system mutY mutant gene selected in presence of Ceftazidime by Etest; assay type: functional; how it was run: as §3
Pseudomonas aeruginosa [16] = test: Antimicrobial activity against Pseudomonas aeruginosa PAO1 selected in presence of tobramycin by Etest; assay type: functional; how it was run: as §3
Pseudomonas aeruginosa [17] = test: Antimicrobial activity against Pseudomonas aeruginosa PAO1 harboring DNA oxidative repair system mutM mutant gene selected in presence of Ceftazidime by Etest; assay type: functional; how it was run: as §3
Pseudomonas aeruginosa [18] = test: Antimicrobial activity against Pseudomonas aeruginosa PAO1 harboring DNA oxidative repair system mutT mutant gene selected in presence of tobramycin by Etest; assay type: functional; how it was run: as §3
Pseudomonas aeruginosa [19] = test: Antimicrobial activity against Pseudomonas aeruginosa PAO1 harboring DNA oxidative repair system mutY mutant gene selected in presence of ciprofloxacin by Etest; assay type: functional; how it was run: as §3
Pseudomonas aeruginosa [20] = test: Antimicrobial activity against Pseudomonas aeruginosa PAO1 harboring DNA oxidative repair system mutT mutant gene selected in presence of ciprofloxacin by Etest; assay type: functional; how it was run: as §3
Pseudomonas aeruginosa [21] = test: Antimicrobial activity against Pseudomonas aeruginosa PAO1 harboring DNA oxidative repair system mutM mutant gene selected in presence of tobramycin by Etest; assay type: functional; how it was run: as §3
Pseudomonas aeruginosa [22] = test: Antimicrobial activity against Pseudomonas aeruginosa PAO1 selected in presence of Ceftazidime by Etest; assay type: functional; how it was run: as §3
Pseudomonas aeruginosa [23] = test: Selectivity ratio of MIC for Pseudomonas aeruginosa PAO1 harboring DNA oxidative repair system mutT mutant gene selected in presence of tobramycin to MIC for Pseudomonas aeruginosa PAO1 harboring DNA oxidative repair system mutT mutant gene; assay type: functional
Pseudomonas aeruginosa [24] = test: Selectivity ratio of MIC for Pseudomonas aeruginosa PAO1 harboring DNA oxidative repair system mutY mutant gene selected in presence of tobramycin to MIC for Pseudomonas aeruginosa PAO1 harboring DNA oxidative repair system mutY mutant gene; assay type: functional
Pseudomonas aeruginosa [25] = test: Antimicrobial activity against Pseudomonas aeruginosa PAO1 harboring DNA oxidative repair system mutT mutant gene complemented with wild type DNA oxidative repair system mutT gene; assay type: functional, organism-based

| Structure (SMILES) | MIC (Pseudomonas aeruginosa [1]) [µg/mL] | Time (Pseudomonas aeruginosa [2]) [min] | Time (Pseudomonas aeruginosa [3]) [min] | MIC (Pseudomonas aeruginosa [4]) [µg/mL] | Activity (Pseudomonas aeruginosa [5]) | Time (Pseudomonas aeruginosa [6]) [min] | MIC (Pseudomonas aeruginosa [7]) [µg/mL] | Activity (Pseudomonas aeruginosa [8]) | MIC (Pseudomonas aeruginosa [9]) [µg/mL] | Time (Pseudomonas aeruginosa [10]) [min] | MIC (Pseudomonas aeruginosa [11]) [µg/mL] | MIC (Pseudomonas aeruginosa [12]) [µg/mL] | MIC (Pseudomonas aeruginosa [13]) [µg/mL] | MIC (Pseudomonas aeruginosa [14]) [µg/mL] | MIC (Pseudomonas aeruginosa [15]) [µg/mL] | MIC (Pseudomonas aeruginosa [16]) [µg/mL] | MIC (Pseudomonas aeruginosa [18]) [µg/mL] | MIC (Pseudomonas aeruginosa [19]) [µg/mL] | MIC (Pseudomonas aeruginosa [20]) [µg/mL] | MIC (Pseudomonas aeruginosa [21]) [µg/mL] | also measured |
| --- | --- | --- | --- | --- | --- | --- | --- | --- | --- | --- | --- | --- | --- | --- | --- | --- | --- | --- | --- | --- | --- |
| C[C@H]1[C@H](NC(=O)/C(=N\OC(C)(C)C(=O)O)c2csc(N)n2)C(=O)N1S(=O)(=O)O [AZTREONAM] | 1.5 (≈ 3.44 µM) | 27.3 | 26 | 1.5 (≈ 3.44 µM) | Active | 25.7 | 1.5 (≈ 3.44 µM) | Active | 1 (≈ 2.3 µM) | 27.7 |  |  |  |  |  |  |  |  |  |  |  |
| CC(C)(O/N=C(\C(=O)N[C@@H]1C(=O)N2C(C(=O)[O-])=C(C[n+]3ccccc3)CS[C@H]12)c1csc(N)n1)C(=O)O [CEFTAZIDIME] | 2 (≈ 3.66 µM) | 27.3 | 26 | 1.5 (≈ 2.74 µM) |  | 25.7 | 2 (≈ 3.66 µM) |  | 1.5 (≈ 2.74 µM) | 27.7 | 18 | 0.44 | 0.69 | 0.44 | 18 | 0.5 | 0.38 | 0.47 | 0.44 | 0.63 | MIC (Pseudomonas aeruginosa [17]): 26 µg/mL; MIC (Pseudomonas aeruginosa [22]): 20 µg/mL |
| O=C(N[C@H](CO)[C@H](O)c1ccc([N+](=O)[O-])cc1)C(Cl)Cl [CHLORAMPHENICOL] |  |  |  |  |  |  |  |  |  |  |  | 256 | 86 | 256 |  | 28 | 20 | 256 | 256 | 56 | fold change (FC) (Pseudomonas aeruginosa [23]): 3; fold change (FC) (Pseudomonas aeruginosa [24]): 2 |
| O=C(O)c1cn(C2CC2)c2cc(N3CCNCC3)c(F)cc2c1=O [CIPROFLOXACIN] |  | 27.3 | 26 | 0.19 (≈ 0.573 µM) |  | 25.7 | 0.19 (≈ 0.573 µM) |  | 0.19 (≈ 0.573 µM) | 27.7 | 0.16 | 0.75 | 0.16 | 0.88 | 0.17 | 0.32 | 0.08 | 0.75 | 0.75 | 0.11 | MIC (Pseudomonas aeruginosa [17]): 0.13 µg/mL |
| CCN1CCN(C(=O)N[C@@H](C(=O)N[C@@H]2C(=O)N3[C@@H]2SC(C)(C)[C@@H]3C(=O)O)c2ccccc2)C(=O)C1=O [PIPERACILLIN] | 2 (≈ 3.86 µM) | 27.3 | 26 | 2 (≈ 3.86 µM) | Active | 25.7 | 2 (≈ 3.86 µM) | Active | 2 (≈ 3.86 µM) | 27.7 |  |  |  |  |  |  |  |  |  |  |  |
| CN(C)[C@@H]1C(O)=C(C(N)=O)C(=O)[C@@]2(O)C(O)=C3C(=O)c4c(O)cccc4[C@@](C)(O)[C@H]3C[C@@H]12 [TETRACYCLINE] |  |  |  |  |  |  |  |  |  |  |  | 256 | 5.5 | 256 |  | 10 | 4.25 | 256 | 256 | 18 |  |
| NC[C@H]1O[C@H](O[C@H]2[C@H](O)[C@@H](O[C@H]3O[C@H](CO)[C@@H](O)[C@H](N)[C@H]3O)[C@H](N)C[C@@H]2N)[C@H](N)C[C@@H]1O [TOBRAMYCIN] | 1.5 (≈ 3.21 µM) | 27.3 | 26 | 1.5 (≈ 3.21 µM) | Active | 25.7 | 1.5 (≈ 3.21 µM) | Active | 1.5 (≈ 3.21 µM) | 27.7 | 2 | 1.06 | 3.75 | 1.19 | 2 | 6 | 0.9 | 1.37 | 1.25 | 3.5 | MIC (Pseudomonas aeruginosa [17]): 2 µg/mL; MIC (Pseudomonas aeruginosa [22]): 1.75 µg/mL; Activity (Pseudomonas aeruginosa [25]): Active |
